Experimental data: article PMC2947195 (Biochemical Journal, 2010)
Residue numbers refer to the chain shown, from its start.

Legend:
Assay type in all cases: cell-based
wt hRFC = molecular target: T1, wt hRFC (Homo sapiens, UniProt P41440); assay: [3H]MTX transport kinetics
T1 sequence (P41440 1-591): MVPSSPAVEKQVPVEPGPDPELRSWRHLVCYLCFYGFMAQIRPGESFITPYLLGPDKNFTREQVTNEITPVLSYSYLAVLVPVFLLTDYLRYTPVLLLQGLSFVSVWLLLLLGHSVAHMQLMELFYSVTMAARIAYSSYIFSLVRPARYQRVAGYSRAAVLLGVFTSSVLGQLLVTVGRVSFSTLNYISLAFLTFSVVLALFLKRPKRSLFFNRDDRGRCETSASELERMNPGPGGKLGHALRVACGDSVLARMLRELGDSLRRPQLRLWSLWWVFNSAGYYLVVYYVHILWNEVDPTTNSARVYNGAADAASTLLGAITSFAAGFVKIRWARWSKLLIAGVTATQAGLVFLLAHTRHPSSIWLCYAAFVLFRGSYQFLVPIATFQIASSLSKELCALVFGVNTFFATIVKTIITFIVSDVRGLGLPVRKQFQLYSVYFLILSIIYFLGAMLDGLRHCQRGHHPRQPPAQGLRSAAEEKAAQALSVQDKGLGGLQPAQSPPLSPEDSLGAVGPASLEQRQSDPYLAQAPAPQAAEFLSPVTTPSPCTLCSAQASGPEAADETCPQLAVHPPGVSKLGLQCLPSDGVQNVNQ
In short: (§1)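 Human hRFC-null K500E (K562 subline) cells were electroporated (155 V, 1000 μF) with wt or Ser313-mutant hRFC. Stable clones were selected in soft agar with G418 (1 mg/ml). [3H]MTX uptake was measured over 180 s in HBSS at 37 °C in a shaking water bath and expressed as pmol/mg protein (Lowry). Kt and Vmax came from Lineweaver–Burk plots, with Vmax normalized to densitometric Western blot hRFC levels. Three experiments, means±S.E.M.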

S313T hRFC [1] = molecular target: T2, S313T hRFC (Homo sapiens, UniProt P41440, S313T); assay: [3H]MTX transport kinetics
T2 sequence (P41440 1-591 S313T): T1 sequence (P41440 1-591) with S313T
In short: as §1

S313T hRFC [2] = molecular target: T2, S313T hRFC; assay: [3H]MTX uptake in transiently transfected R5 HeLa cells; conditions: 0.5 μM [3H]MTX, 2 min, 37 °C, normalized to hRFC protein on Western blots
[3] = molecular target: T3, S313C hRFC (Ser^313 replaced with cysteine) (Homo sapiens, UniProt P41440, S313C); assay: [3H]MTX uptake in transiently transfected R5 HeLa cells
T3 sequence (P41440 1-591 S313C): T1 sequence (P41440 1-591) with S313C
In short: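 Human R5 HeLa cells (transport-defective) were transiently transfected with Lipofectamine Plus, split at 24 h and assayed 24 h later. Uptake of 0.5 μM [3H]MTX ran for 2 min at 37 °C in HSM buffer (20 mM Hepes, 235 mM sucrose, pH 7.14 with MgO). Uptake was stopped with ice-cold PBS and cells solubilized in 0.5 M NaOH. Values in pmol/mg protein were normalized to HA-blot hRFC levels. Three experiments, means±S.E.M.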

[4] = K500E stable transfectant, mean±S.E.M., n=3
[5] = Vmax normalized to relative hRFC level on Western blots

Vmax (normalized)/Kt (wt hRFC): 2.44 | Kt (wt hRFC; [4]): 1.89 ± 0.43 µM | Normalized Vmax (wt hRFC; [5]): 4.62±0.37 | Vmax (normalized)/Kt (S313T hRFC [1]): 0.43 | Kt (S313T hRFC [1]; [4]): 2.11 ± 0.54 µM | Normalized Vmax (S313T hRFC [1]; [5]): 0.91±0.16 | [3H]MTX transport activity relative to wt hRFC (S313T hRFC [2]): ~ 8% | MTX transport [3]: abolished
Compound: CN(Cc1cnc2nc(N)nc(N)c2n1)c1ccc(C(=O)N[C@@H](CCC(=O)O)C(=O)O)cc1 [MTX, methotrexate]
